Data: ChEMBL document CHEMBL4339195, “Di-aryl Sulfonamide Motif Adds π-Stacking Bulk in Negative Allosteric Modulators of the NMDA Receptor” (ACS Med Chem Lett, 2019)

What was measured:
Type in all cases: cell-based
[1] = target: Glutamate NMDA receptor; Grin1/Grin2b (Rattus norvegicus, UniProt P35439+Q00960); assay: Negative allosteric modulation of recombinant rat GluN1/GluN2B expressed in Xenopus laevis oocytes assessed as inhibition of glutamate/glycine-induced current response at -40 mV holding potential by two-electrode voltage clamp method
Sequence of Glutamate NMDA receptor; Grin1/Grin2b (Q00960 whole entry, other chains not shown): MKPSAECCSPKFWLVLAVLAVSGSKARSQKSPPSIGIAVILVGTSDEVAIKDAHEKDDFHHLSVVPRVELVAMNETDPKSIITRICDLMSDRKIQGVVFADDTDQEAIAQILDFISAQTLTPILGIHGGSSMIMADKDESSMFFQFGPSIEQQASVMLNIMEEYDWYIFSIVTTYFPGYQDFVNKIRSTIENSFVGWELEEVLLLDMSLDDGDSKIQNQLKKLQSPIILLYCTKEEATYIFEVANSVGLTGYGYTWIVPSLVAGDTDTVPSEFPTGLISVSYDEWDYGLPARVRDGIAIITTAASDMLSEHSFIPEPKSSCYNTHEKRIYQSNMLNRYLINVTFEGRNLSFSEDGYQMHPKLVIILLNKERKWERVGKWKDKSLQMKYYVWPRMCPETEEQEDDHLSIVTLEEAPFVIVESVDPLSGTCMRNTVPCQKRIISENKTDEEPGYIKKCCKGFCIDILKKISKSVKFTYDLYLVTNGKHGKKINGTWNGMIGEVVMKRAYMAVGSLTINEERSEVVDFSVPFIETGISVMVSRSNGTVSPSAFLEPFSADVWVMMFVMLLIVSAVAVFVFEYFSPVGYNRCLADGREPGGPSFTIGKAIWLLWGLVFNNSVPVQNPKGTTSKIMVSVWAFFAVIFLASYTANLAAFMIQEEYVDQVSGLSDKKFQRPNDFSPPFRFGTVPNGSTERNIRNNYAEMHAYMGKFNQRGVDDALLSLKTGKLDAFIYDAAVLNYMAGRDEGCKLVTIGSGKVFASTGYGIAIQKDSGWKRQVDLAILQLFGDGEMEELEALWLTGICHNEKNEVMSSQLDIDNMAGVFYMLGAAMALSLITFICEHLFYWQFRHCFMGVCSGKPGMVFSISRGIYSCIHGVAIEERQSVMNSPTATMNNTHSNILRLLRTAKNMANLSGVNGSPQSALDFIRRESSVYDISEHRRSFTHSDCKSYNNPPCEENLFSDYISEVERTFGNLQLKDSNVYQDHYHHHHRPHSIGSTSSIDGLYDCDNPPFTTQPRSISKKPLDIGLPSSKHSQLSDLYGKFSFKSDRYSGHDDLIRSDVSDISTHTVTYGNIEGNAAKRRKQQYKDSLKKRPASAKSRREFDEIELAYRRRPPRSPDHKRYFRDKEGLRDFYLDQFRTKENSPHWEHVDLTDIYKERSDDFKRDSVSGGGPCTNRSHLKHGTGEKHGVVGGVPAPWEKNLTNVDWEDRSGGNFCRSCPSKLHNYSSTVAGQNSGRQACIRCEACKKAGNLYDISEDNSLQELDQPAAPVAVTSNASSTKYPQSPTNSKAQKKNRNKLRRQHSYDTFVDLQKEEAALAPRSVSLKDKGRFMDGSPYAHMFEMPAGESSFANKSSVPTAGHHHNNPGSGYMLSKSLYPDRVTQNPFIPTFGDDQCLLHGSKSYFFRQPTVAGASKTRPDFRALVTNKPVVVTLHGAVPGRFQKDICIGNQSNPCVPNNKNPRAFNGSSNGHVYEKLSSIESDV
Procedure, shortened: (§1)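 Oocytes recorded while the drug is co-applied with a maximally effective 100 µM glutamate plus 30 µM glycine. Response is expressed as percent of the glutamate/glycine control. IC50 comes from a Hill fit to the average composite concentration-response curve. 8-16 oocytes from 2-3 frogs per compound and receptor.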

[2] = target: Ionotropic glutamate receptor NMDA 1/2D (Rattus norvegicus, UniProt P35439+Q62645); assay: Negative allosteric modulation of recombinant rat GluN1/GluN2D expressed in Xenopus laevis oocytes assessed as inhibition of glutamate/glycine-induced current response at -40 mV holding potential by two-electrode voltage clamp method; procedure, shortened: as §1
Homo sapiens = species on record: Homo sapiens; assay: Negative allosteric modulation of human GluA2 R607Q mutant expressed in Xenopus laevis oocytes assessed as inhibition of glutamate-induced current response at 30 uM at -40 mV holding potential by two-electrode voltage clamp method relative to glutamate alone
Procedure, shortened: (§2)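 Oocyte two-electrode voltage clamp at -40 mV holding. Test compound co-applied with agonist; response given as percent of the mean of control and recovery currents to agonist alone. Agonists: 100 µM glutamate (AMPA, kainate), 100 µM GABA (GABA receptors), 100 µM glycine (glycine receptor), 100 µM serotonin (5-HT3A), 9 µM ATP (P2X), 1 µM acetylcholine (nicotinic).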

[3] = target: Glutamate receptor ionotropic, kainate 2 (Rattus norvegicus) (UniProt P42260); assay: Negative allosteric modulation of rat GluK2 expressed in Xenopus laevis oocytes assessed as inhibition of glutamate-induced current response at 30 uM at -40 mV holding potential in presence of concanavalin A by two-electrode voltage clamp method relative to glutamate alone; procedure, shortened: as §2
Sequence of Glutamate receptor ionotropic, kainate 2 (Rattus norvegicus) (P42260 whole entry): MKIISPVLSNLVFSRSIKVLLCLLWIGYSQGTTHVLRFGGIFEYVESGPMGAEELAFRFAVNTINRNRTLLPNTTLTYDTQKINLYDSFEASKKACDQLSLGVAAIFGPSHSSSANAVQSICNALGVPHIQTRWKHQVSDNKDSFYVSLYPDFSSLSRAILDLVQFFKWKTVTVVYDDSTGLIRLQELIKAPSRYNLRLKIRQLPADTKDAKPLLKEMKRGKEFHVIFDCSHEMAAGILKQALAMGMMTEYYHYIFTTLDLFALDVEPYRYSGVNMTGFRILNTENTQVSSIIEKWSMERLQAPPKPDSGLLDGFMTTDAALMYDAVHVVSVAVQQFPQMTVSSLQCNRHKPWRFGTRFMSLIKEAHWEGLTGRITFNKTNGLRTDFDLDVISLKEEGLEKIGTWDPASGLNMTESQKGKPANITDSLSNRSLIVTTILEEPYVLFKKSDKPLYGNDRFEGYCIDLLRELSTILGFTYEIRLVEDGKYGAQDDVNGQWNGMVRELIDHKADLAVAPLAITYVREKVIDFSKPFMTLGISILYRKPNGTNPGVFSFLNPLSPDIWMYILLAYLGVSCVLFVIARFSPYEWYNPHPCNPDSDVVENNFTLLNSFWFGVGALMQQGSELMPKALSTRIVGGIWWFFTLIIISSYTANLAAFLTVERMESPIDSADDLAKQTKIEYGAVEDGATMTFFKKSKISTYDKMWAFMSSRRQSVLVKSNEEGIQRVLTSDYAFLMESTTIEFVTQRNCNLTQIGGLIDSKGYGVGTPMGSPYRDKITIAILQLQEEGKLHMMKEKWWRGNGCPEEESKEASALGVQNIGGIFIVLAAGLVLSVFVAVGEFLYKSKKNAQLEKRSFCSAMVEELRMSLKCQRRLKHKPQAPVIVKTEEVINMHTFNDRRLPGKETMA

[4] = target: CHRNA1/CHRNB1/CHRNG/CHRND (Rattus norvegicus) (UniProt P25109+P25108+P25110+P18916); assay: Negative allosteric modulation of rat alpha1betagammadelta nACHR expressed in Xenopus laevis oocytes assessed as inhibition of acetylcholine-induced current response at 30 uM at -40 mV holding potential by two-electrode voltage clamp method relative to acetylcholine alone; procedure, shortened: as §2
[5] = target: P2X receptor (Homo sapiens) (UniProt P51575+Q99571+Q9UBL9+O15547+P56373+Q99572+Q93086); assay: Negative allosteric modulation of human P2X expressed in Xenopus laevis oocytes assessed as inhibition of ATP-induced current response at 30 uM at -40 mV holding potential by two-electrode voltage clamp method relative to ATP alone; procedure, shortened: as §2
[6] = target: Glutamate receptor 1 (Rattus norvegicus) (UniProt P19490); assay: Negative allosteric modulation of recombinant rat GluA1 expressed in Xenopus laevis oocytes assessed as inhibition of glutamate-induced current response at 30 uM at -40 mV holding potential by two-electrode voltage clamp method relative to glutamate alone; procedure, shortened: as §2
Sequence of Glutamate receptor 1 (Rattus norvegicus) (P19490 whole entry): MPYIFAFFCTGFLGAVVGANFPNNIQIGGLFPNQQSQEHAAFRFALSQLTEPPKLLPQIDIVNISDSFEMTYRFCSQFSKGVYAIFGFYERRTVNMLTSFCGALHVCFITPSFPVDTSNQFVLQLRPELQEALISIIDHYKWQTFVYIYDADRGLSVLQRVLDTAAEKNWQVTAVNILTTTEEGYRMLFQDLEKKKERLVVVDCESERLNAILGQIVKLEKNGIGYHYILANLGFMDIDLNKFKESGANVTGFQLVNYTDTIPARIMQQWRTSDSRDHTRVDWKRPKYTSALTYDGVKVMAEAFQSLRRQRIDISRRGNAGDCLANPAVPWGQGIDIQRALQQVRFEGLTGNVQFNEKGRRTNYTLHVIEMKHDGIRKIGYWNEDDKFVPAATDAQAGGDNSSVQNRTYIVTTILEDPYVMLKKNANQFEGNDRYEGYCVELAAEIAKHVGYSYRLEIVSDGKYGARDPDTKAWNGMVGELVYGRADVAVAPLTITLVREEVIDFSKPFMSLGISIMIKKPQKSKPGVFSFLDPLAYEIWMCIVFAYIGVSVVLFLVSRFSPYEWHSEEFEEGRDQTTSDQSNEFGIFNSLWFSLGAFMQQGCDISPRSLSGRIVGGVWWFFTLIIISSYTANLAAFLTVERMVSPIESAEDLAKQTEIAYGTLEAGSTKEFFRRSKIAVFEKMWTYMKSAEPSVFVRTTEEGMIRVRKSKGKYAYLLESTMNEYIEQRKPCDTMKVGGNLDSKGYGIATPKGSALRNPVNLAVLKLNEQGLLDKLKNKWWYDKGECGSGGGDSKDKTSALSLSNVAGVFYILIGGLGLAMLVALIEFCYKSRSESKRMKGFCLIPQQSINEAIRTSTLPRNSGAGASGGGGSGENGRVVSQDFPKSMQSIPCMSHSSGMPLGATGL

[7] = target: Ionotropic glutamate receptor NMDA 1/2D (Rattus norvegicus) (UniProt P35439+Q62645); assay: Potency index, ratio of NP11999 IC50 to test compound IC50 for negative allosteric modulation of recombinant rat GluN1/GluN2D expressed in Xenopus laevis oocytes assessed as inhibition of glutamate/glycine-induced current response
[8] = target: Glutamate NMDA receptor; Grin1/Grin2c (Rattus norvegicus, UniProt P35439+Q00961); assay: Negative allosteric modulation of recombinant rat GluN1/GluN2C expressed in Xenopus laevis oocytes assessed as inhibition of glutamate/glycine-induced current response at -40 mV holding potential by two-electrode voltage clamp method; procedure, shortened: as §1
Sequence of Glutamate NMDA receptor; Grin1/Grin2c (Q00961 whole entry, other chains not shown): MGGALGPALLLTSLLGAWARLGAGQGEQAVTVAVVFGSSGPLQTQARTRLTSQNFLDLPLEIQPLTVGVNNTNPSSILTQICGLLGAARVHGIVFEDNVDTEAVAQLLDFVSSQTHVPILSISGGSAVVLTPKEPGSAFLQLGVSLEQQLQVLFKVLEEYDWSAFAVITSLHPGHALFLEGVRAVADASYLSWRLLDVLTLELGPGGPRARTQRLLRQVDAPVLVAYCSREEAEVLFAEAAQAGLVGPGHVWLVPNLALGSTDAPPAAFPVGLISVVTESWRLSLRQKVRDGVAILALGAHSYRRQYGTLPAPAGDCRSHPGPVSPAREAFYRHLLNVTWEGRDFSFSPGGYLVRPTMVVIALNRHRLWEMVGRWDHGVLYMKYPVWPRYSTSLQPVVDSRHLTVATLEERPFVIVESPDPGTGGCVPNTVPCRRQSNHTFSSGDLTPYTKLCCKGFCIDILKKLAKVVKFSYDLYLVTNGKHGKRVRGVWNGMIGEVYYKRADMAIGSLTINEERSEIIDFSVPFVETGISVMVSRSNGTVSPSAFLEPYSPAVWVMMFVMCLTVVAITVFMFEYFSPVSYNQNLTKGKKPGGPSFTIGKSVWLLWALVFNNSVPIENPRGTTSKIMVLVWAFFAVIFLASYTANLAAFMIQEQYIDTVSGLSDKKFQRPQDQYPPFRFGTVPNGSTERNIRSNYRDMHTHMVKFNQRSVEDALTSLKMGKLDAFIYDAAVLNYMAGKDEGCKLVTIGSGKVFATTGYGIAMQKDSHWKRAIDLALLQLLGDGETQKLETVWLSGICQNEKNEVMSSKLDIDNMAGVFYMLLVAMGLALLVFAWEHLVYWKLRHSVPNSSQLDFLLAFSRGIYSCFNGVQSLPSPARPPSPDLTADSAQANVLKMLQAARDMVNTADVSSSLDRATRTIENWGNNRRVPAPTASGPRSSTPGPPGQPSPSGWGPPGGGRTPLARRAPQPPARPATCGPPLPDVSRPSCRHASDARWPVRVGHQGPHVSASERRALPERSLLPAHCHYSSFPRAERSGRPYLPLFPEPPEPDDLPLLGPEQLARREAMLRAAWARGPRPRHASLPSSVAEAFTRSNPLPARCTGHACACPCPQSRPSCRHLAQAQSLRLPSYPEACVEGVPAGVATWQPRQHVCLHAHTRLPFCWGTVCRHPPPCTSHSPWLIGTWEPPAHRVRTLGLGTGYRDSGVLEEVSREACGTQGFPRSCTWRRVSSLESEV

Question: Which results are given for CCN(CC)C(=O)Oc1ccc(C(=O)Nc2cccc(CCNS(=O)(=O)c3ccccc3)c2)cc1?
Answer: IC50 [1]: 7600 nM; IC50 [2]: 1700 nM; inhibition (Homo sapiens): 95%; inhibition [3]: 92%; inhibition [4]: 27%; inhibition [5]: 80%; inhibition [6]: 79%; Ratio IC50 [7]: < 6; IC50 [8]: 2400 nM
